# Measured values taken from ChEMBL document CHEMBL1125534, “Omega-[(omega-arylalkyl)aryl]alkanoic acids: a new class of specific LTA4 hydrolase inhibitors” (J Med Chem, 1992).
# What was measured:
# [1] = Inhibition of LTB4 biosynthesis by porcine leukocytes at LTA4 hydrolase level at a concentration of 2*10e-5 M; format: functional, Sus scrofa
# Method in brief: (§1)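 Porcine leukocyte homogenate (cells at 10⁸/mL, sonicated) with CaCl₂ and ATP each at 2 mmol/L final. Preincubated 3 min at 25 °C with inhibitor (in ethanol or PBS) plus 5,8,11,14-[…] acid 4 μmol/L final to block 12-LO. Then incubated 5 min at 37 °C with [1-¹⁴C]arachidonic acid. LTB₄ and 6-trans-isomers separated by HPLC with radioactivity detection. Mean of ≥3 experiments.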
# [2] = Evaluated for the inhibitory activity against Leukotriene A4 hydrolase; parameters: species or system Sus scrofa; method in brief: as §1
# [3] = test system: Leukotriene A-4 hydrolase (Sus scrofa); assay: Inhibition of LTA4 hydrolase mediated LTB4 biosynthesis by porcine leukocytes at 2*10e-5M
# [4] = test system: Leukotriene A-4 hydrolase (Sus scrofa); assay: Inhibitory activity against Leukotriene A4 hydrolase at 100 mg/kg (po) in rat plasma extracts
# [5] = test system: Leukotriene A-4 hydrolase (Sus scrofa); assay: Inhibitory activity Leukotriene A4 hydrolase at 5 mg/kg (po) in rat plasma
# [6] = test system: Leukotriene A-4 hydrolase (Sus scrofa); assay: Inhibitory activity against Leukotriene A4 hydrolase at 30 mg/kg (po) in rat plasma extracts
# [7] = test system: Leukotriene A-4 hydrolase (Sus scrofa); assay: Inhibitory activity against Leukotriene A4 hydrolase at 5 mg/kg (po) in rat plasma extracts
# [8] = test system: Leukotriene A-4 hydrolase (Sus scrofa); assay: Inhibitory activity against Leukotriene A4 hydrolase at 100 mg/kg (po) in rat plasma
IC50 [2] [µM],inhibition [3] [%],SMILES,Inhibition [1] [%],further results
,,O=C(O)CCCCCCc1ccc(Cc2ccc(O)cc2)cc1,56,
,,NC(=O)CCCCCCc1ccc(CCCc2ccccc2)s1,0,
21.1,63,Cc1ccc(Cc2ccc(CCCCCCC(=O)O)cc2)cc1,,
,,O=C(O)CCCCCCc1ccc(-c2ccccc2)cc1,41,
,,O=C(O)CCCCCS(=O)(=O)c1ccc(Cc2ccccc2)cc1,2,
,,CC(C)(CCCCCc1ccc(CCCc2ccccc2)s1)C(=O)O,46,
,,O=C(O)CCCCCCc1ccc(CCCc2ccc(Cl)cc2)s1,63,
9.2,69,COc1ccc(Cc2ccc(CCCCCCC(=O)O)cc2)cc1,,
,,O=C(O)CCCCC[S+]([O-])c1ccc(CCCc2ccccc2)s1 (configuration not stated),0,
,,COC(=O)COCCCCc1ccc(CCCc2ccccc2)s1,66,
,,O=C(O)CCCCCCc1ccc(Cc2cccc3ccccc23)cc1,0,
,,N#CCCCCCCc1ccc(CCCc2ccccc2)s1,0,
,,O=C(O)CCCCCCc1ccc(Cc2cccnc2)cc1,65,
1.5,90,O=C(O)COCCCCc1ccc(CCCc2ccccc2)s1,,inhibition [4]: 73%; inhibition [5]: 40%; inhibition [6]: 54%
,,O=C(O)CCCCCS(=O)(=O)c1ccc(CCCc2ccccc2)s1,0,
,,O=C(O)CCCCCCc1ccc(CCCc2cccc(Cl)c2)s1,45,
,,O=C(O)CCCCCOc1ccc(Cc2ccccc2)cc1,69,
6.2,73,O=C(O)CCCC(O)CCc1ccc(CCCc2ccccc2)s1 (configuration not stated),,
3.4,76,O=C(O)CCCCCCc1ccc(CCCc2ccccc2)cc1,,inhibition [6]: 15%
5,85,O=C(O)CCCCCCc1ccc(Cc2cnc3ccccc3c2)cc1,,inhibition [4]: 27%; inhibition [6]: 19%; inhibition [7]: 27%
,,O=C([O-])CCCCCCCc1ccc(CCCc2ccccc2)s1.[Na+],0,

IC50 [2] [µM],inhibition [3] [%],SMILES,Inhibition [1] [%],further results
,,COc1ccc(CCCc2ccc(SCCCCCC(=O)O)cc2)cc1,35,
,,CNc1ccc(Cc2ccc(CCCCCCC(=O)O)cc2)cc1,78,
,,O=C(O)CCCCCC(=O)c1ccc(CCCc2ccccc2)cc1,27,
188,19,O=C(O)CCCCCCc1ccc(Cc2ccc(C(F)(F)F)cc2)cc1,,
,,O=C(O)CCCCCc1ccc(CCCc2ccccc2)s1,61,
,,O=C(O)CCCCCCCc1ccc(CCCc2ccccc2)cc1,45,
9.7,80,COc1ccc(CCCc2ccc(CCCCCCC(=O)O)s2)cc1,,
30,43,O=C(O)CCCCCCc1ccc(CCc2ccccc2)cc1,,
,,O=C(O)CCCCCC(=O)c1ccc(CCCc2ccccc2)s1,66,
,,CN(C)c1ccc(Cc2ccc(CCCCCCC(=O)O)cc2)cc1,29,
,,CC(C)(C)c1ccc(Cc2ccc(CCCCCCC(=O)O)cc2)cc1,0,
6.3,82,O=C(O)CCCC(=O)CCc1ccc(CCCc2ccccc2)s1,,
7.7,76,O=C(O)CCCCCCc1ccc(Cc2ccccn2)cc1,,
,,O=C(O)CCCCCCc1ccc(Cc2ccnc3ccccc23)cc1,0,
,,O=C(O)CCCCCCc1ccc(Cc2ccc3ccccc3n2)cc1,48,
7.2,73,O=C(O)CCCCCCc1ccc(Cc2ccc(Cl)cc2)cc1,,inhibition [4]: 7%; inhibition [7]: 22%
,,CC(=O)Nc1ccc(Cc2ccc(CCCCCCC(=O)O)cc2)cc1,41,
0.9,89,Nc1ccc(Cc2ccc(CCCCCCC(=O)O)cc2)cc1,,inhibition [4]: 31%; inhibition [7]: 29%
3,79,O=C(O)CCCCCCc1ccc(Cc2ccccc2)cc1,,
72.5,53,O=C(O)CCCCCCc1ccc(Cc2ccc([N+](=O)[O-])cc2)cc1,,
9.1,82,O=C(O)CCCCCSc1ccc(Cc2ccccc2)cc1,,

IC50 [2] [µM],inhibition [3] [%],SMILES,Inhibition [1] [%],further results
2.9,,O=C(O)CCCCCCc1ccc(CCCc2ccccc2)s1,,inhibition [6]: 44%; inhibition [7]: 0%; inhibition [8]: 82%
,,O=C(O)CCCCCCc1ccc(Cc2ccncc2)cc1,43,
6.2,74,O=C(O)CCCCCSc1ccc(CCCc2ccccc2)cc1,,inhibition [4]: 12%; inhibition [6]: 20%
,,c1ccc(CCCc2ccc(CCCCCCC3N=NN=N3)s2)cc1,29,
,,CS(=O)(=O)Nc1ccc(Cc2ccc(CCCCCCC(=O)O)cc2)cc1,0,
2.8,79,O=C(O)CCCCCSc1ccc(CCCc2ccccc2)s1,,inhibition [4]: 19%; inhibition [6]: 19%; inhibition [7]: 4%
,,O=C(O)CCCCCCc1ccc(-c2ccccc2)s1,67,
,,O=C(O)CNC(=O)CCCc1ccc(CCCc2ccccc2)s1,53,
,,O=C([O-])CCCCCCc1ccc(CCCCc2ccccc2)s1.[Na+],0,
,,O=C(O)CCCCCc1ccc(CCCc2ccccc2)cc1,43,
,,O=C(O)CCCCCCc1ccc(Cc2ccccc2Cl)cc1,0,
,,O=C(O)CCCCCCc1ccc(Cc2ccc3ccccc3c2)cc1,22,
,,O=C([O-])CCCCc1ccc(CCCc2ccccc2)s1.[Na+],0,
,,O=C([O-])CCCCc1ccc(CCCc2ccccc2)cc1.[Na+],35,
,,O=C(O)CCCCCCc1ccc(CCCc2ccc(O)cc2)s1,69,
,,O=C(O)CCCNC(=O)Cc1ccc(CCCc2ccccc2)s1,12,
3.5,86,O=C(O)CCCCCCc1ccc(CCc2ccccc2)s1,,
1.7,100,NC(=O)Nc1ccc(Cc2ccc(CCCCCCC(=O)O)cc2)cc1,,
15,51,O=C(O)CCCCCCc1ccc(Cc2ccccc2)s1,,
,,O=C(O)CCCC(=O)NCc1ccc(CCCc2ccccc2)s1,38,
